{"data": "Experimental data of several laboratories", "target": "Rho-associated protein kinase 1 (ROCK1, Homo sapiens, UniProt Q13464)", "note": "Compare with care: the assays were run in different laboratories."}
{"SMILES": "O=c1[nH]c2ccccc2n1C1CCN(Cc2ccc(-c3[nH]c4cc5ncnc5cc4nc3-c3ccccc3)cc2)CC1", "observed": "cell-free assay", "tested at": "0.5 µM", "endpoint": "remaining signal", "value": "101%"}
{"SMILES": "Nc1ncc(-c2nc(N3CCOCC3)nc(N3CCOCC3)n2)c(C(F)F)n1", "observed": "binding", "method": "competition with immobilised ligand", "tested at": "10 µM", "endpoint": "remaining binding", "value": "99%"}
{"SMILES": "Cn1cncc1[C@](O)(COc1ccc(C#N)cc1-c1ccc(OC(F)(F)F)cc1)c1ccc(C#N)cc1", "observed": "cell-free assay", "method": "competition with immobilised ligand", "tested at": "1 µM", "endpoint": "remaining binding", "value": "100%"}
{"SMILES": "C#Cc1n[nH]c2c(-c3cn([C@@H](C)c4ccccn4)c(=O)[nH]c3=O)cc(F)cc12", "observed": "enzyme activity", "action": "inhibitor", "tested at": "0.1 µM", "endpoint": "inhibition", "value": "6.5%"}
{"SMILES": "COc1cc(Nc2ncc(F)c(Nc3ccc4c(n3)NC(=O)C(C)(C)O4)n2)cc(OC)c1OC", "observed": "binding", "tested at": "10 µM", "endpoint": "inhibition", "value": "86%"}
{"SMILES": "Cn1cc(-c2cccc(N3CCc4c(sc5c4CC(C)(C)C5)C3=O)c2CO)cc(Nc2ccncn2)c1=O", "observed": "enzyme activity", "action": "inhibitor", "tested at": "1 µM", "endpoint": "inhibition", "value": "1%"}
{"SMILES": "CC(C)(C)c1cc(C=C(C#N)C#N)cc(Br)c1O", "observed": "enzyme activity", "action": "inhibitor", "tested at": "0.5 µM", "endpoint": "remaining activity", "value": "82.9%"}
{"SMILES": "N#CC1(c2ccccn2)CCN(Cc2cc(C(=O)O)c(=O)n3ccccc23)CC1", "observed": "cell-free assay", "method": "competition with immobilised ligand", "tested at": "1 µM", "endpoint": "remaining binding", "value": "86%"}
{"SMILES": "COc1ncccc1-c1cnn2ccc(N3CCN(C(=O)OC(C)C)CC3)nc12", "observed": "binding", "method": "competition with immobilised ligand", "tested at": "1 µM", "endpoint": "remaining binding", "value": "95%"}
{"SMILES": "Cn1cc(-c2cc(F)cc(N3CCn4c(cc5c4CCCC5)C3=O)c2CO)cc(Nc2ccc(N3CCN(C4COC4)CC3)cn2)c1=O", "observed": "enzyme activity", "action": "inhibitor", "tested at": "0.1 µM", "endpoint": "inhibition", "value": "0%"}
